# High-throughput results: PubChem BioAssay, Broad Institute
# PGC1a acetyl up: compounds raising PGC1a acetylation signal, primary screen, PGC1a modulator project, cell-based, U2OS, AlphaScreen, signal-increasing mode; activation, % at 15.6 µM; AID 651723, 2012; overnight; 0.21% of 350,000 active;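 active = every replicate reaching activation of at least 50%, whatever the mean replicate activation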;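 also: hits raise the AlphaScreen acetylation signal above neutral controls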
#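 Incubation: overnight compound treatment, 37 °C. System: U2OS cells transduced with flag-tagged PGC1a and GCN5 acetyltransferase. Detection: AlphaScreen lysate read. Compound: single-point compound dosing.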
# Active calls of the source: *. Only a selection was taken, and hits are over-represented in it overall.
SMILES,PGC1a acetyl up
O=C(CNC(=O)C1CCCCC1)OCC(=O)c1ccc(Cl)s1,-45
CCOC(=O)CNC(=O)OC1CCN2Cc3ccccc3N=C12 (configuration not stated),-78
C[n+]1cccc(CNC(=O)/C=N/O)c1,-51
Cc1cc(C)nc(NC(=O)NS(=O)(=O)Nc2ccc(Br)cn2)n1,-44
C=CCn1c(SCC(=O)NC(=O)NCc2ccco2)nc2sc(CC)cc2c1=O,57*
COc1ccc2c3c(n(C)c2c1)[C@H](CO)NCC31CCN(Cc2cc(-c3ccccc3)on2)CC1,-69
C[C@H](CO)N1C[C@H](C)[C@H](CN(C)S(C)(=O)=O)Oc2ncc(-c3cc4ccccc4o3)cc2C1=O,-47
COc1ccc(COc2cc(-c3cccc(OC)c3)nc3ccc(NC(=O)c4cccnc4)cc23)cc1,53*
COc1ccc(OC)c(CN2CCN(C(=O)c3ccc(NS(=O)(=O)c4cccc([N+](=O)[O-])c4)cc3)CC2)c1,-40
O=C1C=CCCN1C(=O)/C=C/c1cccc(C(F)(F)F)c1,-78
OC[C@@H]1[C@H](c2ccc(/C=C/c3ccccc3)cc2)[C@H]2CN(CCC(F)(F)F)CCCCN12,67*
CN(C)CCCNC(=O)CC1C[C@H](C(=O)N2CCCCC2)[C@@]2(CCc3ccccc3)c3[nH]c4ccccc4c3CCN2C1=O (some centres not stated),99*
NC(=O)NC(=O)Nc1ccccc1Cl,-54
COc1ccc(S(=O)(=O)N2c3ccc(F)cc3CCC2C)cc1 (configuration not stated),120*
COc1ccc(C(=O)OCC(=O)NCc2ccc3c(c2)OCO3)cc1[N+](=O)[O-],-46
C=CC(=O)NC(C)(C)Cc1ccccc1,-44
CC(/C=N/NC(=O)c1cc(-c2ccc(Cl)cc2)nc2ccccc12)=C\c1ccco1,-53
COc1ccc(N=C2S/C(=C\c3ccc(N4CCOCC4)o3)C(=O)N2CCc2c[nH]c3ccccc23)cc1,-62
CN(C)C(=O)C[C@H]1C[C@@H]2c3cc(NC(=O)C4CCOCC4)ccc3O[C@@H]2[C@H](CO)O1,-41
c1ccc(CN2OCC3Cn4c(nc5ccccc54)C32)cc1 (configuration not stated),-41
COc1ccccc1-c1ccc([C@@H]2[C@H](CO)N(C(C)=O)C23CN(C(C)=O)C3)cc1,-58
CC1=C/C(=N\OS(=O)(=O)c2ccccc2)C(C)=CC1=O,-60
O=Nc1c(-c2c(O)[nH]c3cc(Br)ccc23)[nH]c2ccccc12,258*
NC(Cc1ccccc1)c1csc(NC(=O)Nc2ccccc2Oc2ccccc2)n1 (configuration not stated),71*
O=C(Nc1nc2c(s1)CN(Cc1ccccc1)CC2)c1c(F)cccc1F,-41
SMILES,PGC1a acetyl up
COc1cc(-c2cnc3c(NC=O)cc(-c4ccc(C)cc4)cn23)cc(OC)c1OC,89*
Cc1noc(C)c1NC(=O)N(C)C[C@@H]1Oc2c(NS(=O)(=O)c3cn(C)cn3)cccc2C(=O)N([C@@H](C)CO)C[C@@H]1C,-54
O=C(O)CCC(NC(=S)Nc1ccccc1)C(=O)O (configuration not stated),-73
C=C1C(=O)C=C[C@]2(C)C[C@@H]3OC(=O)[C@](C)(O)[C@H]3C[C@@H]12,178*
S=c1nc[nH]c2c1cnn2Cc1ccccc1,-45
Cn1ncc(N=Cc2ccccc2)c1C(N)=O,-48
Cc1nc(NCCc2ccccc2)c2nnn(Cc3ccccc3Cl)c2n1,-42
CC(C)(C)NC(=O)Cn1nnc(-c2ccc(OCc3c(F)cccc3Cl)cc2)n1,66*
O=C(Nc1ccc([N+](=O)[O-])cn1)c1ccc(Br)o1,-43
CC(C)NC(=O)N(C)C[C@H]1OCCCC[C@@H](C)Oc2ccc(NC(=O)Nc3ccc(C(F)(F)F)cc3)cc2C(=O)N([C@H](C)CO)C[C@@H]1C,-50
COc1ccc(-n2c(=O)c3c4c(sc3n3c(=S)[nH]nc23)CCC4)cc1,234*
O=C(Cc1ccc(Cl)cc1)Nc1ncccn1,-45
C#CCN(C[C@@H]1[C@@H](OC(=O)NC2CCCC2)[C@@H](OC(=O)NC2CCCC2)Cn2c(=O)ccc(=O)n21)S(=O)(=O)c1ccc(C)cc1,111*
CCO[C@H]1OC(C(=O)Nc2ccccc2)=C[C@@H](c2csc3ccccc23)[C@@H]1CCCO,-54
Cc1ccc(C(=O)Nc2nc(=O)n(C(=O)CC(C)C)s2)cc1,-48
N#CC1(NC(=O)Cn2ncc(Cl)c(Cl)c2=O)CCCCC1,98*
Cc1c(/C=N/Nc2nc3ccccc3[nH]2)c2ccccc2n1C,121*
CC(NC(=O)Nc1cccnc1)(C(F)(F)F)C(F)(F)F,62*
COc1cc2[nH]c(=O)n(CCCC(=O)NCCc3ccccc3)c(=O)c2cc1OC,84*
Clc1ccccc1CN(Cc1ccco1)Cc1nnnn1C1CCCC1,132*
CCOC(=O)C1=Nc2ccccc2C1=[N+]=[N-],-45
O=C(N/N=C/C(Br)=C\c1ccccc1)c1n[nH]c2c1CCC2,91*
CCOC(=O)COc1ccc(/C=C/[N+](=O)[O-])c(OCC(=O)OCC)c1,77*
Cc1cc(C(=O)Nc2cccc3c2O[C@H](CN(C)C(=O)Nc2ccc4c(c2)OCO4)[C@@H](C)CN([C@H](C)CO)C3=O)n(C)n1,-58
CCCN(C)C[C@H]1Oc2cc(C#Cc3ccc(OC)cc3)ccc2S(=O)(=O)N([C@@H](C)CO)C[C@H]1C,-49
SMILES,PGC1a acetyl up
O=C(Nc1nc(C2C3CC4CC(C3)CC2C4)cs1)c1cc2cc([N+](=O)[O-])ccc2oc1=O (configuration not stated),52*
CCCS(=O)(=O)c1nnnn1-c1cccc(OC)c1,73*
O=C(Nc1cccc(S(=O)(=O)N2CCCCC2)c1)c1ccc([N+](=O)[O-])o1,226*
CCCNC(=O)c1nnsc1S(=O)(=O)c1ccc(Cl)cc1,82*
Oc1ccccc1/C=N/Nc1nc2ccccc2o1,-41
CCN1C(=O)CCCc2ccccc21,-68
C[N+]1(C)CCC(=C2c3ccccc3CC(=O)c3sccc32)CC1,-94
COc1ccc(S(=O)(=O)NCCC(=O)NCc2ccc(F)cc2)cc1,-80
Fc1cccc(CN2C[C@@H]3N[C@H](C2)C3c2ccc(-c3ccccc3)cc2)c1 (some centres not stated),-97
COc1ccc(C(=O)Nc2cccc(NC(=O)c3ccc(OC)c(OC)c3)n2)cc1OC,-61
CO[C@H]1CN(C)C(=O)c2cc(NS(C)(=O)=O)ccc2OC[C@@H](C)N(C(=O)CC2CC2)C[C@H]1C,-46
CCOC(=O)C1=C(C)NC(=O)NC1c1ccccc1Cl (configuration not stated),57*
CCOc1ccccc1C(=O)NCCCCCC(=O)O,-42
CC(=O)N(C1=C(N2CCOCC2)C(=O)c2ccccc2C1=O)c1ccc(C(=O)O)cc1,-40
COc1ccc(OC)c(NC(=O)C2C(C(=O)O)C3(Cl)C(Cl)=C(Cl)C2(Cl)C3(Cl)Cl)c1 (configuration not stated),-42
Cc1ccc(S(=O)(=O)C(NC(=O)c2ccccc2)=C(Cl)Cl)cc1,60*
CCCCN(c1ccccc1)c1ncnc(N)c1[N+](=O)[O-],-52
N#Cc1c(C#N)c(O)c2ccccc2c1O,-46
O=C(c1cccc(F)c1)N1CCN(C(=O)c2cc(-c3ccc(Cl)cc3Cl)on2)CC1,-43
